# Experimental data as given in ChEMBL document CHEMBL4602726, “Discovery of the First Vitamin K Analogue as a Potential Treatment of Pharmacoresistant Seizures” (J Med Chem, 2020).
# Columns and labels:
# [1] = Drug level in CD1 mouse plasma at 400 mg/kg, ip after 0.5 hrs by LC-MS/MS analysis; assay type: ADME, organism-based
# In short: (§1)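 Male mice fasted overnight and given ip dose in 95% Miglyol 840/5% DMSO. Plasma precipitated 3:1 with acetonitrile plus internal standard. Brain homogenized 3:1 in PBS, then acetonitrile extraction. LC-MS/MS in MRM mode, standard curve 1 ng/mL–10 μg/mL. Ratio = mean tissue (ng/g) over mean plasma (ng/mL) concentration.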
# [2] = Drug level in CD1 mouse plasma at 400 mg/kg, ip after 4 hrs by LC-MS/MS analysis; assay type: ADME, organism-based; in short: as §1
# [3] = target: T1, Cytochrome P450 2B6 (Homo sapiens, UniProt P20813); assay: Inhibition of CYP2B6 in human liver microsomes using isoform-specific probe substrates incubated for 15 to 30 mins by LC-MS/MS analysis; assay type: ADME
# T1 sequence (P20813 whole entry): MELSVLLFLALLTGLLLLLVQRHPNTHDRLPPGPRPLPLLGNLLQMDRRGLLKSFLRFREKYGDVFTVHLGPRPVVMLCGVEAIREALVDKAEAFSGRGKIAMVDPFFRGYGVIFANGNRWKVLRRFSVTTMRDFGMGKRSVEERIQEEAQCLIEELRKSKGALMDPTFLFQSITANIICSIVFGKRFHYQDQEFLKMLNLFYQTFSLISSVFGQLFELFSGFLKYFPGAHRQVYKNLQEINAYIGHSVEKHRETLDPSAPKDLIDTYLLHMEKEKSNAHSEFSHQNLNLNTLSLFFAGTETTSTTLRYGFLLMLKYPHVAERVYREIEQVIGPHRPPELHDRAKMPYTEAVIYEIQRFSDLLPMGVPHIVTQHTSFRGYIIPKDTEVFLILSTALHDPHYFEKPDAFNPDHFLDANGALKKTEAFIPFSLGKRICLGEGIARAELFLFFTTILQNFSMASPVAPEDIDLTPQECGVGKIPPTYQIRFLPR
# In short: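 Pooled mixed-gender human liver microsomes 0.2 mg/mL in 100 mM potassium phosphate with 2 mM NADPH. Isoform-specific probe substrates near Km. Organic solvent ≤1% final. Incubated 37°C for 15–30 min, quenched with acetonitrile plus internal standard. Probe metabolites measured by LC-MS/MS; percent inhibition versus vehicle, IC50 by variable-slope sigmoid fit.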
# [4] = tested on: Mus musculus; assay: Anti-seizure activity in ip dosed CF1 mouse assessed as attenuation of clonic forebrain seizures treated 1 hr before PTZ dosing and measured after 30 mins by scPTZ test; assay type: functional
# In short: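 Male CF-1 mice, n=8 per dose, given compound ip in 0.5% HPMC. PTZ 85 mg/kg s.c. in the neck at 1 h. Animals observed 30 min in isolation cages for clonic spasms lasting 3–5 s; those without spasms counted protected.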
# [5] = Oral bio availability in CD1 mouse at 20 mg/kg measured after 0.083 to 24 hrs by LC-MS/MS analysis; assay type: ADME, organism-based; settings: in vivo
# In short: (§2)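 Male CD-1 mice, 3 per route. Oral and ip at 20 mg/kg by gavage needle; iv at 5 mg/kg by tail vein. Vehicles were 20% DMA:40% PEG300:40% H2O for oral/iv and 5% DMSO:95% Neobee for ip. Blood sampled 0.083–24 h, plasma protein-precipitated with acetonitrile plus internal standard, LC-MS/MS (MRM). Non-compartmental analysis, linear trapezoidal AUC.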
# [6] = Ratio of drug level in brain to plasma in CD1 mouse at 400 mg/kg, ip after 1 hr by LC-MS/MS analysis; assay type: ADME, organism-based; settings: brain and plasma, read-out: BPR; in short: as §1
# [7] = tested on: Mus musculus; assay: Anti-seizure activity in ip dosed CF1 mouse assessed as reduction in hindlimb tonic extension during seizure measured at 1 hr by MES test; assay type: functional
# In short: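 Male CF-1 mice, n=8 per dose, dosed ip as 0.5% HPMC suspension, tested 1 h later. Corneal 60 Hz, 50 mA, 2 s shock after 0.5% tetracaine applied to eyes. Protection = absence of hindlimb tonic extension. ED50 from four dose levels.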
# [8] = Drug level in CD1 mouse plasma at 400 mg/kg, ip after 2 hrs by LC-MS/MS analysis; assay type: ADME, organism-based; in short: as §1
# [9] = Toxicity in CF1 mouse assessed as induction of abdominal constriction measured at time of treatment by writhing test; settings: in vivo
# [10] = Ratio of drug level in brain to plasma in CD1 mouse at 400 mg/kg, ip after 2 hrs by LC-MS/MS analysis; assay type: ADME, organism-based; settings: brain and plasma, read-out: BPR; in short: as §1
# [11] = Toxicity in mouse HT22 cells assessed as inhibition of cell viability at 10 uM incubated for 48 hrs by Cell-titer-Blue dye based fluorescence spectrophotometry relative to control; set-up: species or system HT-22; settings: read-out: Activity
# In short: (§3)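 HT-22 cells in DMEM high glucose with 10% FBS, 2000 per well. Serially diluted compound added after 12 h, incubated 48 h. […] Background subtracted, normalized to control wells.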
# [12] = Cmax in CD1 mouse at 20 mg/kg, ip measured after 0.083 to 24 hrs by LC-MS/MS analysis; assay type: ADME, organism-based; set-up: dose 20 mg/kg, route intraperitoneal; settings: in vivo; in short: as §2
# [13] = AUClast in CD1 mouse at 5 mg/kg, iv measured after 0.083 to 24 hrs by LC-MS/MS analysis; assay type: ADME, organism-based; set-up: dose 5 mg/kg, time upper 24 hr, time lower 0.083 hr, route intravenous; settings: in vivo; in short: as §2
# [14] = AUClast in CD1 mouse at 20 mg/kg, po measured after 0.083 to 24 hrs by LC-MS/MS analysis; assay type: ADME, organism-based; set-up: time 0.083-24 hr, dose 20 mg/kg, route oral; settings: in vivo; in short: as §2
# [15] = Toxicity in CF1 mouse assessed as induction of motor/sedative effects at 400 mg/kg, ip; assay type: organism-based; settings: in vivo
# In short: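 Rotarod at 6 rpm on the same animals immediately before 6 Hz stimulation, 1 h after ip dosing. A mouse falling three times within one minute was scored impaired.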
# [16] = Drug level corresponding to free EC50 in CD1 mouse at 200 to 400 mg/kg, ip by LC-MS/MS analysis; assay type: ADME, organism-based; settings: in vivo
# [17] = Toxicity in CF1 mouse assessed as induction of discolored urine; settings: in vivo
# [18] = Drug reactivity with 2-mercaptoethanol measured over 24 hrs; assay type: physicochemical
# [19] = Toxicity in mouse HT22 cells assessed as inhibition of cell viability at 50 uM incubated for 48 hrs by Cell-titer-Blue dye based fluorescence spectrophotometry relative to control; set-up: species or system HT-22; settings: read-out: Activity; in short: as §3
# [20] = Cmax in CD1 mouse at 20 mg/kg, po measured after 0.083 to 24 hrs by LC-MS/MS analysis; assay type: ADME, organism-based; set-up: dose 20 mg/kg, route oral; settings: in vivo; in short: as §2
# [21] = Tmax in CD1 mouse at 20 mg/kg, ip measured after 0.083 to 24 hrs by LC-MS/MS analysis; assay type: ADME, organism-based; settings: in vivo
# [22] = tested on: Mus musculus; assay: Anti-seizure activity in CF1 mouse assessed as attenuation of psychomotor seizures at stimulus intensities of 32 mA at 400 mg/kg, ip measured at 0.25 to 4 hrs by 6 Hz limbic seizure test relative to control; assay type: functional
# In short: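 Male CF-1 mice, n=8 per dose. 6 Hz, 3 s corneal stimulation at 32 or 44 mA. Compound given ip in miglyol840/DMSO (95%/5%). Time of peak effect found by testing at 0.25–4 h; dose-response run at that time. Protected if no stun, jaw/forelimb clonus, vibrissae twitching or Straub tail for ≥1 s. ED50 by Probit analysis.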
# [23] = Drug reactivity with 2-mercaptoethanol measured over 6 hrs; assay type: physicochemical
smiles,measurement,setting,value
CC(C)CCNC1=CC(=O)c2ccccc2C1=O,concentration at 0.5 h,[1],1260 ng/mL
same,concentration at 4 h,[2],3740 ng/mL
same,IC50,[3],39.3 µM
same,ED50,[4],349 mg/kg
same,F,[5],35.9%
same,Kp at 1 h,[6],2.33
same,ED50,[7],108 mg/kg
same,concentration at 2 h,[8],2750 ng/mL
same,Activity,[9],Toxic
same,Kp at 2 h,[10],1.79
same,"inhibition at 48 h, 10 µM",[11],11.9%
same,Cmax,[12],320 ng/mL
same,AUC(0-t),[13],636 ng·h/mL
same,AUC(0-t),[14],903 ng·h/mL
same,Activity,[15],Non-Toxic
same,Drug uptake(free),[16],123 nM
same,Activity,[17],Toxic
same,Drug metabolism,[18],Metabolite_Notdetected
same,"inhibition at 48 h, 50 µM",[19],17.8%
same,Cmax,[20],1020 ng/mL
same,Tmax,[21],1 h
same,Activity,[22],100%
same,Drug metabolism,[23],Metabolite_Notdetected
